# High-throughput results (PubChem)
# Compounds with a hit are over-represented: about 4.5% of the library has one in this group of screens.
# STAT1 act – STAT1 signaling activators, primary screen, cell-based, HTS, luciferase reporter; NIH 3T3 STAT1-luciferase reporter, IFN-gamma, luminescence; 100% = IFN-gamma alone, no compound; activation (% of control), % at 5.5 µM; 200,000 compounds, 2.6% hits;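 active = activation above the screen-wide mean activation plus 3 SD, cut at about 130% in these data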
# MDM2 E3 inh – MDM2-luciferase reporter signal enhancers, primary screen, MDM2 E3 ligase inhibitor project, cell-based, luminescence, 1536-well; 210,000 compounds, 0.11% hits; signal enhancement, % at 5 µM; cell-based MDM2 ubiquitination luciferase reporter, 2 h; 0 = plate control, 100 = twice control, blank-subtracted; E3 ubiquitin-protein ligase Mdm2 (Homo sapiens), Q00987;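 active = signal enhancement of 30% or more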;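 note: luminescence tracks abundance of the self-degrading MDM2-luciferase fusion protein; higher signal means inhibition of MDM2 E3 ligase activity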
#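 Test system: mammalian cells stably expressing self-ubiquitinating, self-degrading MDM2 E3–luciferase fusion; Amount: 2000 cells in each well; Medium: DMEM; Schedule: 4 h settle plus 2 h compound, 37 °C; Technique: SteadyLite luciferase luminescence after 15 min room-temperature reagent incubation; Benchmarks: plate control and blank wells.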
# PERK inhibitor – block of dimerizer-induced PERK translation repression, primary screen, PERK inhibitor project, CHO PERK-DD cells, SEAP luminescence, HTS. Eukaryotic translation initiation factor 2-alpha kinase 3 (Homo sapiens), Q9NZJ5. CHO PERK-DD fusion, SEAP luminescence translation reporter. inhibition, % at 5.6 µM. 220,000 compounds, 0.17% hits. AID 1416, 2008;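 active = inhibition above the mean inhibition of all tested compounds plus 3 SD, set separately per screening campaign, cut at about 2.9% in these data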;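 note: PERK kinase domain activated by AP20187 dimerizer at 100 nM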
# AHR act – AHR activators, primary screen, cell-based, luminescence, luciferase reporter, human; activation, % at 5 µM; 320,000 compounds, 2.5% hits; AID 2796, 2010; AHR-responsive luciferase reporter cells; in the data active = activation above about 47%
# NF-kB neuron act – activators of NF-kB expression in neurons, primary screen, cell-based, HTS | human neuronal cells, NF-kB reporter expression; active compounds read high | fold change at 12.5 µM | AID 1239, 2008 | 190,000 compounds, 1.6% hits; in the data active = fold change above about 3.3
# APP 5'UTR act – activators of APP 5'UTR luciferase reporter, primary screen, SH-SY5Y cells. SH-SY5Y APP 5'UTR luciferase reporter, luminescence; zero percent = DMSO vehicle wells. activation, % at 2 µM. 190,000 compounds, 1% hits;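 active = activation above a set limit, based on mean plus 3 SD of controls, cut at about 140% in these data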
# A number is an active result; - = inactive; . = no result shown.
SMILES,STAT1 act,MDM2 E3 inh,PERK inhibitor,AHR act,NF-kB neuron act,APP 5'UTR act
CN(C)c1ccc(/C=N/NC(=O)c2ccn(C)n2)cc1,.,-,3.0,-,.,.
O=[N+]([O-])c1ccccc1/C=N/NC1=NCCCCC1,132.8,-,-,-,-,-
Nc1ccc(-c2cnc(-c3ccc(N)cc3)nc2)cc1,137,-,-,-,4.8,-
Cc1ccccc1-c1nc(-c2ccc(NC(=O)c3cccs3)cc2)no1,-,-,-,57.1,-,-
CCOC(=O)c1c(C)n(C)c2cc(-c3ccc(C)cc3)c(O)cc12,-,-,-,-,-,-
Cc1ccc(NC(=O)c2ccc3snnc3c2)cc1,147,-,-,63,-,-
COc1cccc(CNC(=O)CCC(=O)N2CCOCC2)c1,.,.,.,-,.,.
Cc1ccc2nc(NC(=S)NC(=O)c3cccs3)sc2c1,-,-,-,-,5.45,242.7
O=C(CCCc1ccccc1)Nc1ccnn1C1CCN(Cc2ccc(CO)o2)CC1,.,.,.,-,.,.
CSC(=S)N/N=C/c1ccc(N(C)C)cc1,-,-,-,51,-,-
COc1ccc2nc(NC3=NCCC3)sc2c1,136.1,-,-,-,-,-
COc1ccc(-n2c(SCC(=O)NCc3cccs3)nc3[nH]ncc3c2=O)cc1,-,-,-,-,-,-
CC(C)NC(=O)NC(=O)COc1c(F)c(F)cc(F)c1F,-,-,-,-,-,-
Cc1ccc(NC(=O)/C=C/C(=O)O)c([N+](=O)[O-])c1,-,-,-,-,-,-
CC(C)c1ccc(-n2cnn(-c3ncccc3[N+](=O)[O-])c2=O)cc1,-,-,-,51,8.6,140
COc1ccc(C(C[N+](=O)[O-])c2c(C)[nH]c3ccccc23)cc1OC (stereo not drawn),-,-,-,60.0,-,-
Cc1cc(N2CCCCC2)n2ncc(-c3ccccc3)c2n1,-,-,-,-,-,217
COc1ccc(NC(=O)c2ccc3ccccc3c2)cc1,.,.,.,57.8,.,.
O=C(Nc1ccc2oc(-c3cccc4ccccc34)nc2c1)c1ncn[nH]1,-,-,-,-,-,-
Cc1ccccc1CO/N=C/c1[nH]ncc1Br,.,-,3.5,-,.,.
Cc1ccc(/C=N/NC(=O)c2ccncc2)o1,-,-,-,-,-,-
CC(=O)N1c2ccc3ccccc3c2C2C=CCC2C1c1ccc(Br)cc1 (stereo not drawn),-,-,-,85.0,-,-
CN(CC(=O)O)S(=O)(=O)/C=C/c1ccccc1,-,-,-,-,-,-
Cc1sc2ncnc(NCC(c3ccco3)N3CCCC3)c2c1C (stereo not drawn),-,-,-,-,-,-
CCOc1ccc(-c2nnc3ccc(SCC(=O)Nc4nc5ccccc5s4)nn23)cc1,-,-,-,73,-,-
SMILES,STAT1 act,MDM2 E3 inh,PERK inhibitor,AHR act,NF-kB neuron act,APP 5'UTR act
CCOc1ccc(/C=N/NC(=O)c2cc3ccccc3cc2OC)cc1,.,.,.,-,.,.
O=C(Nc1ccc2c(c1)OCCO2)c1ccccc1F,-,-,-,-,5.2,146
C=CCOc1c(Cl)cc(C(=S)N2CCCC2)cc1OCC,.,.,.,-,.,.
COc1cc(/C=N/NC(N)=O)cc(Br)c1OCc1ccccc1C,-,-,-,-,-,-
CSCCn1c(C(C)(C)C)cc(C(=O)O)c1C,.,-,-,-,.,.
COc1ccccc1NC(=O)c1cc(Br)ccc1Cl,-,-,-,65.4,-,-
O=C(Cc1ccc(Cl)cc1)N/N=C/c1cccc(O)c1,.,.,.,-,.,.
Cc1ccc(C(=O)CSc2nnnn2C(C)C)c(C)c1,-,-,-,-,-,155.2
O=C(/C=C/c1ccco1)NC1=NCCS1,145,-,-,-,-,-
Cc1cc(C(=O)N/N=C/c2ccc3c(c2)OCO3)c(C)o1,-,-,-,72,-,-
Cc1cc(C)c(C#N)c(SCC(=O)C(C)(C)C)n1,-,-,-,59.2,-,-
Cc1onc(-c2ccccc2Cl)c1C(=O)N(C)CC(=O)Nc1ccc(F)c(F)c1F,.,.,.,-,.,.
COc1ccc(NC(=O)Nc2ccc([N+](=O)[O-])cc2)cn1,.,.,.,-,.,.
Cc1nc2ccc(NC(=O)Cc3cccs3)cc2s1,135.5,-,-,-,-,-
CCCN(CCC)C(=O)Cn1c2ccccc2c2nc(=O)cc(C)n21,-,-,-,50.5,-,-
CCc1ncc(CN2CCC(C(=O)Nc3ccc(-n4nc(C)cc4C)cc3)CC2)cn1,.,.,.,-,.,.
COCn1c(-c2cccc(Br)c2)nc2ccccc21,-,-,-,53,-,-
O=C(CC1NC(=O)NC1=O)Nc1ccc(Cl)cc1 (stereo not drawn),-,-,-,-,-,-
O=C(O)c1ccccc1SC1CC(=O)N(c2ccc3c(c2)OCO3)C1=O (stereo not drawn),-,-,-,-,-,-
O=C(CCN1C(=O)c2cccc3cccc(c23)C1=O)N1CCOCC1,129.3,-,-,-,-,-
COc1ccccc1N1CCN(Cc2ccc(O)c3ncccc23)CC1,-,-,-,-,7.2,-
O=C1c2ccccc2C(=O)C1Cc1cccc2ccccc12,-,-,-,61,-,-
CC(C)NC(=S)N/N=C1\CCCc2ccccc21,-,-,-,-,-,-
COc1cc(/C=N/Nc2nnc3c(n2)[nH]c2ccccc23)ccc1O,133,-,-,-,-,-
O=C(c1ccc(-c2ccccc2Cl)o1)N1CCN(c2ccccc2O)CC1,.,.,.,-,.,.
SMILES,STAT1 act,MDM2 E3 inh,PERK inhibitor,AHR act,NF-kB neuron act,APP 5'UTR act
CN(C)c1ccc(CNC23CC4CC(CC(C4)C2)C3)cc1,-,.,-,.,.,-
O=C(NC12CC3CC(CC(C3)C1)C2)c1ccc(-c2ccc(Br)cc2)o1,144,-,-,-,-,-
CCOc1ccc(NC(=O)c2nsc(Cl)c2Cl)cc1,150,-,-,-,6.4,234
Cc1cc(C(=O)O)ccc1-n1c(C)ccc1C,-,-,3.3,-,-,-
Cc1ccsc1C(=O)Nc1nc2ccccc2[nH]1,.,-,-,110.6,.,.
Cc1cccc(NC(=O)c2c(F)c(F)c(F)c(F)c2F)c1,-,-,-,-,-,-
Clc1cccc(C2Nc3cccc4cccc(c34)N2)c1Cl,.,.,.,58.9,.,.
Cn1/c(=N/N=C/c2ccc(Cl)c([N+](=O)[O-])c2)sc2ccccc21,-,-,-,-,-,-
Cc1ncc([N+](=O)[O-])n1CC(=O)Nc1ccc(OC(F)(F)Cl)cc1,.,.,.,-,.,.
CCOC(=O)/C=C(C)\C=C\c1c[nH]c2ccccc12,.,-,-,53.1,.,.
Nc1ccccc1C#Cc1ccccc1,146.1,-,-,-,8.73,-
